Measured values gathered from unrelated publications.
Compare with care: the assays were run in different laboratories.
Target: Kappa-type opioid receptor (OPRK1, Homo sapiens, UniProt P41145)
Effect on: ligand displacement
Tested at: 10 µM

Structure (SMILES)	technique	setting	inhibition
CCc1ccccc1C(=O)Nc1n[nH]c2c(C)c(F)c(C3C(C#N)=C(C)N(C)C(C)=C3C#N)cc12			16.1%
COc1ccc(C(=O)NCc2cc(C(C)C)no2)cc1OC1CCN(C)CC1	radioligand		22%
c1ccc(C2CCN(c3cnc4c(N5CCOCC5)nccn34)CC2)cc1			6.44%
C[C@H](C(=O)N[C@H]1COc2ccccc2[C@@H]1S(C)(=O)=O)c1ccc(F)cc1			1%
C[C@@H]1N=C(c2ccccc2F)c2cc(Br)ccc2-n2cnc(C(=O)O)c21	radioligand		62.8%
Clc1ccc2c(C3CCN(CCc4c[nH]c5ccccc45)CC3)c[nH]c2c1	radioligand		79%
C[C@@H]1C[C@H]2O[C@@H]2/C=C\C=C\C(=O)Cc2c(Cl)c(O)cc(O)c2C(=O)O1	radioligand	cell membranes	-56%
COCc1c(-c2cc3cc(C)cc(OC)c3s2)c2c(N)ncnn2c1CN1CCNC(=O)C1	radioligand		17%
c1ccc(C(NCCNC(c2ccccc2)c2ccccc2)c2ccccc2)cc1			88%
CC(C)N1CCC[C@H]1CNC(=O)c1cn(C2CCCC2)c(=O)c2c1c1ccccc1n2C	radioligand		5%
